Assay results from ChEMBL document CHEMBL3808278, “Design, Synthesis, and Biological Evaluation of Imidazo[1,5-a]quinoline as Highly Potent Ligands of Central Benzodiazepine Receptors” (J Med Chem, 2016).
Calls of active or inactive are those of the source. The calls are words filed in the database; no cut-off is given here.

Experiments:
Rattus norvegicus [1] = species on record: Rattus norvegicus; assay: Antagonist activity at central-type benzodiazepine receptor in Sprague-Dawley rat cerebrocortical synaptoneurosomes assessed as decrease in 36Cl- flow after 10 secs by liquid-phase scintillation beta-counting method
Rattus norvegicus [2] = species on record: Rattus norvegicus; assay: Selectivity ratio, ratio of Ki for central-type benzodiazepine receptor in rat cortical membrane to Ki for central-type benzodiazepine receptor in rat cortical membrane in presence of 50 uM of GABA; format: cell membranes
Summary of the method: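 GABA ratio is Ki without GABA divided by Ki with 50 µM GABA, from [3H]flumazenil competition binding in cortical membranes. Per the table footnote, ratio values were obtained in rat cortical membranes.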

[3] = Binding affinity to rat cortical membrane central-type benzodiazepine receptor measured after 90 mins by liquid-phase scintillation beta-counting method
[4] = Displacement of [3H]-flumazenil from central-type benzodiazepine receptor in bovine cortical membrane after 90 mins by liquid-phase scintillation beta-counting method; format: cell membranes, Bos taurus
Summary of the method: (§1)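 Competition binding against radiolabelled antagonist [3H]flumazenil in cortical membranes (bovine; human where listed); Ki reported as mean ± SEM of three independent determinations.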

Bos taurus = species on record: Bos taurus; assay: Selectivity ratio, ratio of Ki for central-type benzodiazepine receptor in bovine cortical membrane to Ki for central-type benzodiazepine receptor in bovine cortical membrane in presence of 50 uM of GABA; format: cell membranes
Rattus norvegicus [5] = species on record: Rattus norvegicus; assay: Inverse agonist activity at central-type benzodiazepine receptor in Sprague-Dawley rat cerebrocortical synaptoneurosomes assessed as decrease in 36Cl- flow after 10 secs by liquid-phase scintillation beta-counting method
Rattus norvegicus [6] = species on record: Rattus norvegicus; assay: Partial agonist activity at central-type benzodiazepine receptor in Sprague-Dawley rat cerebrocortical synaptoneurosomes assessed as increase in 36Cl- influx after 10 secs by liquid-phase scintillation beta-counting method
[7] = Displacement of [3H]-flumazenil from central-type benzodiazepine receptor in human cortical membrane after 90 mins by liquid-phase scintillation beta-counting method; format: cell membranes; summary of the method: as §1
Rattus norvegicus [8] = species on record: Rattus norvegicus; assay: Partial inverse agonist activity at central-type benzodiazepine receptor in Sprague-Dawley rat cerebrocortical synaptoneurosomes assessed as decrease in 36Cl- flow after 10 secs by liquid-phase scintillation beta-counting method
Homo sapiens = species on record: Homo sapiens; assay: Selectivity ratio, ratio of Ki for central-type benzodiazepine receptor in human cortical membrane to Ki for central-type benzodiazepine receptor in human cortical membrane in presence of 50 uM of GABA; format: cell membranes
Brain = assay: Neuroprotective activity against oxygen-glucose deprivation and reoxygenation-induced injury in Sprague-Dawley rat brain cortical slices assessed as maximum recovery in LDH release at 5 uM treated during 90 mins of reperfusion phase measured after 90 mins by spetrophotometric method; format: functional
Summary of the method: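 Rat brain cortical slices in ACSF underwent 30 min oxygen/glucose deprivation, then 90 min reoxygenated ACSF (reperfusion). Controls were kept 120 min in ACSF. Compounds (0.1–100 µM) were added only during reperfusion, and LDH release was measured. Data are means ± SEM of at least 4 experiments, analysed by ANOVA with Dunnett post test. The effective concentration is that giving the largest reduction, and recovery is the % reversion at that concentration.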

Mus musculus [9] = assay: Anxiolytic activity against mouse assessed as increase in time spent in light box at 10 mg/kg, po administered 30 mins before test by light-dark box test; format: functional, organism-based
Summary of the method: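 Light-dark box in mice measured time in the light compartment. Compounds were given per os 30 min before testing, and diazepam 1 mg kg-1 subcutaneously as reference. Values are mean ± SEM of at least 10 mice, compared with vehicle-treated animals.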

Mus musculus [10] = assay: Antiamnestic activity in mouse assessed as prevention of scopalamine-induced amnesia at 10 mg/kg, po administered 30 mins before test by passive avoidance test; format: functional, organism-based
Summary of the method: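 Passive avoidance in mice: compounds were given per os 30 min before the test, and scopolamine 1.5 mg kg-1 i.p. immediately after the punishment. Read-out was time recorded during the retention session. Values are mean ± SEM of at least 10 mice, compared with vehicle-treated animals.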

Mus musculus [11] = assay: Neurotoxicity in mouse assessed as effect on neurological and muscular abilities at 10 mg/kg, po after 30 mins by Hole-Board test; format: toxicity, organism-based; conditions: in vivo, 0.5 h
Summary of the method: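 Hole-board test 30 min after oral dosing at 10 mg kg-1 counted movements (motor activity) and head inspections (exploratory activity). Values are mean ± SEM of at least 10 mice, compared with vehicle controls.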

Mus musculus [12] = species on record: Mus musculus; assay: Myorelaxant effect in mouse assessed as effect on motor coordination after 30 mins by rotarad test; format: organism-based; conditions: in vivo, 0.5 h
Summary of the method: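 Rota-rod test of motor coordination in mice, with compounds given per os 30 min before testing. Values are mean ± SEM of at least 10 mice.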

| SMILES | Antagonist activity (Rattus norvegicus [1]) | Ki [4] [nM] | Ratio Ki (Bos taurus) | other results |
| --- | --- | --- | --- | --- |
| CCOC(=O)c1ncn2c1cc(C(=O)N(C)Cc1ccccc1)c1cc(C#C[Si](C)(C)C)ccc12 | Active |  |  | Ratio Ki (Rattus norvegicus [2]): 0.99; Ki [3]: 510 nM |
| C#CCN(C)C(=O)c1c(C)c2c(C(=O)OCC)ncn2c2ccccc12 | Active | 1.2 | 1 |  |
| CCOC(=O)c1ncn2c1cc(C(=O)N(C)Cc1ccccc1)c1cc(Br)ccc12 | Active |  |  | Ratio Ki (Rattus norvegicus [2]): 0.9; Ki [3]: 24 nM |
| CCOC(=O)c1ncn2c1cc(C(=O)N(C)Cc1ccccc1)c1cc(F)ccc12 |  | 5.7 | 0.8 | Activity (Rattus norvegicus [5]): Active |
| CCOC(=O)c1ncn2c1CN(C(C)=O)c1cc(F)ccc1-2 |  | 2.2 | 0.75 | Activity (Rattus norvegicus [6]): Active; Ki [7]: 2.7 nM; Activity (Rattus norvegicus [8]): Active; Ratio Ki (Homo sapiens): 0.95 |
| CCOC(=O)c1ncn2c1cc(C(=O)N(C)Cc1ccccc1)c1ccccc12 |  | 20 | 0.52 | Activity (Rattus norvegicus [5]): Active |
| CCOC(=O)c1ncn2c1CN(C(C)=O)c1ccccc1-2 | Active | 25 | 0.9 | Ki [7]: 33 nM |
| CCCc1c(C(=O)N(CC)CC)c2ccccc2n2cnc(C(=O)OC(C)(C)C)c12 |  | 2870 | 1.1 |  |
| CN1C(=O)CN=C(c2ccccc2F)c2cc([N+](=O)[O-])ccc21 [FLUNITRAZEPAM] |  | 5.2 | 1.68 | Ki [7]: 6.4 nM; Activity (Rattus norvegicus [8]): Active; Ratio Ki (Homo sapiens): 1.61 |
| CN(C)C(=O)c1cc2c(C(=O)OC(C)(C)C)ncn2c2ccccc12 |  | 11 | 1.6 | Activity (Rattus norvegicus [6]): Active |
| CCOC(=O)c1ncn2c1c(C)c(C(=O)O)c1ccccc12 |  | 105 | 1.2 | Activity (Rattus norvegicus [6]): Active |
| CC(C)(C)OC(=O)c1ncn2c1cc(-c1ccccc1)c1ccccc12 |  | 55 | 0.8 | Activity (Rattus norvegicus [5]): Active |
| CC(=O)N1Cc2c(C(=O)OC(C)(C)C)ncn2-c2ccc(F)cc21 | Active | 1 | 1 | Activity (Rattus norvegicus [6]): Active; Ki [7]: 2 nM; Ratio Ki (Homo sapiens): 1 |
| CCOC(=O)c1cc2c(cn1)[nH]c1ccccc12 |  |  |  | Activity (Rattus norvegicus [8]): Active |
| CCCc1c(C(=O)N(CCC)CCC)c2ccccc2n2cnc(C(=O)OC(C)(C)C)c12 | Active | 1440 | 1 |  |
| CCCc1c(C(=O)N(CCC)CCC)c2ccccc2n2cnc(C(=O)OCC)c12 | Active | 34 | 1.1 |  |
| CN(Cc1ccccc1)C(=O)c1cc2c(C(=O)OC(C)(C)C)ncn2c2ccccc12 | Active | 14 | 0.98 |  |
| CCOC(=O)c1ncn2c1c(CO)c(-c1ccccc1)c1ccccc12 |  | 1.8 | 1.18 | Activity (Rattus norvegicus [6]): Active; Ki [7]: 2 nM; Activity (Brain): 39.5% |

| SMILES | Antagonist activity (Rattus norvegicus [1]) | Ki [4] [nM] | Ratio Ki (Bos taurus) | other results |
| --- | --- | --- | --- | --- |
| CCOC(=O)c1ncn2c1CN(C)C(=O)c1cc(F)ccc1-2 [FLUMAZENIL] |  | 1.9 | 1.03 | Ki [7]: 2 nM; Activity (Rattus norvegicus [8]): Active; Ratio Ki (Homo sapiens): 1.02 |
| CCCc1c(C(=O)N(CC)CC)c2ccccc2n2cnc(C(=O)OCC)c12 |  | 169 | 0.9 |  |
| CN(C)C(=O)c1ncn2c1cc(-c1ccccc1)c1ccccc12 |  | 3520 | 1.44 | Activity (Rattus norvegicus [6]): Active |
| CCOC(=O)c1ncn2c1c(C(=O)OCC)c(-c1ccccc1)c1ccccc12 |  | 2190 | 0.66 | Activity (Rattus norvegicus [5]): Active |
| C#Cc1ccc2c(c1)c(C(=O)N(C)Cc1ccccc1)cc1c(C(=O)OCC)ncn12 | Active |  |  | Ratio Ki (Rattus norvegicus [2]): 0.95; Ki [3]: 161 nM |
| CCCN(CCC)C(=O)c1cc2c(C(=O)OCC)ncn2c2ccccc12 | Active | 0.91 | 1 |  |
| Cc1c(-c2ccccc2)c2ccccc2n2cnc(C(=O)OC(C)(C)C)c12 | Active | 10 | 1 |  |
| CCOC(=O)Cc1c(-c2ccccc2)c2ccccc2n2cnc(C(=O)OCC)c12 |  | 3.8 | 0.72 | Activity (Rattus norvegicus [5]): Active |
| CN(Cc1ccccc1)C(=O)c1ncn2c1cc(-c1ccccc1)c1ccccc12 | Active | 449 | 0.92 |  |
| CCOC(=O)c1ncn2c1cc(C(=O)N1CCN(C)CC1)c1ccccc12 | Active | 55 | 1 |  |
| CCOC(=O)c1ncn2c1c1c(c3ccccc32)CCC1 |  | 18 | 1.3 |  |
| CCOC(=O)c1ncn2c1cc(-c1ccccc1)c1ccccc12 | Active | 42 | 0.9 |  |
| CCOC(=O)c1ncn2c1c(C)c(C(=O)OC(C)(C)C)c1ccccc12 |  | 1 | 1.4 | Activity (Rattus norvegicus [6]): Active |
| CCCN(CCC)C(=O)c1cc2c(C(=O)OC(C)(C)C)ncn2c2ccccc12 | Active | 1.2 | 1.1 |  |
| CCCCN(C)C(=O)c1cc2c(C(=O)OCC)ncn2c2ccccc12 |  | 1.9 | 0.76 | Activity (Mus musculus [9]): Active; Activity (Mus musculus [10]): Active; Activity (Mus musculus [11]): Non-toxic; Activity (Rattus norvegicus [5]): Active; Activity (Mus musculus [12]): Non-toxic |
| CC(=O)N1Cc2c(C(=O)OC(C)(C)C)ncn2-c2ccccc21 | Active | 7.3 | 0.98 | Ki [7]: 7.7 nM; Ratio Ki (Homo sapiens): 1.04 |
| CCOC(=O)c1ncn2c1c(C)c(C(=O)N(C)Cc1ccccc1)c1ccccc12 | Active | 6.5 | 1.1 |  |
